Data on 30 compounds can be found in ChEMBL document CHEMBL1153510, “Fascaplysin-inspired diindolyls as selective inhibitors of CDK4/cyclin D1” (Bioorg Med Chem, 2009).

The target in assay [1] is Cyclin-dependent kinase 2 (Homo sapiens, UniProt P24941). Kind of assay: Inhibition of human CDK2/ Cyclin A catalytic subunit expressed in Sf9 insect cells assessed as histone H1 phosphorylation-associated depletion in ATP level by luminescence assay. The gist of the method: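 Human GST-cyclin A co-expressed with CDK2 in Sf-9 cells, captured on glutathione-agarose, eluted with reduced glutathione, then dialysed. Reaction volume 50 µL in kinase buffer (40 mM Tris pH 7.5, 20 mM MgCl2, 0.1 mg/ml BSA) with 3 µg histone H1 and 6 µM ATP. Also contains 10 mM β-glycerophosphate, 0.1 mM NaF, 0.1 mM orthovanadate and 1 mM DTT. Started with 200 ng enzyme, run 30 min at 30 °C. Remaining ATP read by Kinase-Glo luminescence; IC50 derived from ATP depletion. Compounds from 10 mM DMSO stocks, serially diluted in kinase buffer.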

The target of assay [2] is Cyclin-dependent kinase 4/cyclin D1 (Homo sapiens, UniProt P11802). Kind of assay: (§1) Inhibition of human CDK4/ Cyclin D1 catalytic subunit expressed in Sf9 insect cells assessed as GST-RB152 fusion protein phosphorylation-associated depletion in ATP level by luminescence assay. The essentials: (§2)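 Human GST-cyclin D1 co-expressed with CDK4 in Sf-9 cells, purified on glutathione-agarose, eluted and dialysed. Substrate GST-RB152, expressed in E. coli BL21(DE3)pLysS with 4 mM IPTG induction for 4 h at 37 °C. Reaction: 2 µg GST-RB152 and 6 µM ATP in 50 µL Tris pH 7.5/MgCl2/BSA buffer with phosphatase inhibitors and DTT. Started with 200 ng enzyme, 30 min at 30 °C. Read-out Kinase-Glo luminescence of ATP depletion, giving IC50.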

Assay [3] deals with Cyclin-dependent kinase 4/cyclin D1 (Homo sapiens, UniProt P11802+P24385). The assay is described as §1. Particulars: sf9. The gist of the method:
as §2

Cyclin-dependent kinase 4/cyclin D1 (Homo sapiens, UniProt P11802+P24385), sequence (P11802 whole entry): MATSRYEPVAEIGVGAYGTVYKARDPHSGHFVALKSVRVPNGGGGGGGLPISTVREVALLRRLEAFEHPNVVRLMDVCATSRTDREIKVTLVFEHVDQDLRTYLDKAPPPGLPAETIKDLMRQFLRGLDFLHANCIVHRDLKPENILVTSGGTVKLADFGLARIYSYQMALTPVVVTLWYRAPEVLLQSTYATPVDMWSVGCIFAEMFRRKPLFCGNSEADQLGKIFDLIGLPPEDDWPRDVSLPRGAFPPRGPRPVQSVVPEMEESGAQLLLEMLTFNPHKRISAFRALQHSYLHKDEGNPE
Cyclin-dependent kinase 4/cyclin D1 (Homo sapiens, UniProt P11802+P24385), sequence (P24385 whole entry): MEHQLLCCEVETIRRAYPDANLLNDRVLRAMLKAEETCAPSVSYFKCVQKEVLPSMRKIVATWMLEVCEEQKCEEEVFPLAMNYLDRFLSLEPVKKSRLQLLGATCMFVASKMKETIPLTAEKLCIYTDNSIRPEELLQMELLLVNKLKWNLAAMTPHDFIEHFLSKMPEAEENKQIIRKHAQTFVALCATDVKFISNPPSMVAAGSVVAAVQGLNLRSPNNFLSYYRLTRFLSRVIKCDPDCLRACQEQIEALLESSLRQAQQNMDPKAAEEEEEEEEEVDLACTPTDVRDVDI
Cyclin-dependent kinase 4/cyclin D1 (Homo sapiens, UniProt P11802), sequence (P11802 whole entry, the tested form may be a part): as the sequence (P11802 whole entry) above
Cyclin-dependent kinase 4/cyclin D1 (Homo sapiens, UniProt P11802), sequence (P24385 whole entry, further chain, the tested form may be a part): as the sequence (P24385 whole entry) above

On to `Cc1ccc2[nH]cc(C(=O)C(=O)N3CCc4ccccc43)c2c1`, for which the 50% inhibitory concentration (IC50) in assay [1] (read-out: IC50) was 951 µM; in assay [2], 41.5 µM.
For the compound `Cc1ccc2c(c1)CCN2C(=O)C(=O)c1c[nH]c2ccc(C)cc12`, the figures for the half-inhibitory concentration (IC50) in assay [1] (read-out: IC50) and in assay [2] were 710 µM and 38 µM, respectively.
In the same order, the values of `Cc1ccc2c(c1)CCN2C(=O)C(=O)c1c[nH]c2ccccc12` are 910 µM and 54 µM.
As for `Clc1ccc2c(ccn2CCc2c[nH]c3ccc(Cl)cc23)c1`, the half-inhibitory concentration (IC50) in assay [1] (read-out: IC50) came out at 862 µM; in assay [2], 38 µM.
In the case of `c1ccc2c(c1)CCN2CCCN1CCc2ccccc21`, the concentration for half-maximal inhibition (IC50) result in assay [1] (sf9) and in assay [3] was “ND(Insoluble)” each time.
Consider `c1ccc2c(c1)CCN2CCCCCCN1CCc2ccccc21`, for which the IC50 entry in assay [1] (sf9) and in assay [3] was “ND(Insoluble)” each time.
For the compound `c1ccc2c(c1)ccn2CCc1c[nH]c2ccccc12`, the concentration for half-maximal inhibition (IC50) in assay [1] (read-out: IC50) and in assay [2] was over 500 µM each time.
`c1ccc2c(c1)ccn2CCCn1ccc2ccccc21`: the values for the IC50 in assay [1] (read-out: IC50) and in assay [2] were 1070 µM and 38 µM, respectively.
In the case of `O=C(C(=O)N1CCc2cc(Cl)ccc21)c1c[nH]c2ccccc12`, the values for the half-inhibitory concentration (IC50) in assay [1] (read-out: IC50) and in assay [2] were 1030 µM and 69.5 µM, respectively.
In the same order, the values of `c1ccc2c(c1)ccn2CCn1ccc2ccccc21` are 940 µM and 37 µM.
In the same order, the values of `O=C(C(=O)N1CCc2ccccc21)c1c[nH]c2ccccc12` are 760 µM and 122 µM.
Consider `Fc1ccc2c(ccn2CCc2c[nH]c3ccc(F)cc23)c1`, for which the IC50 in assay [1] (read-out: IC50) was 895 µM; in assay [2], 73 µM.
Take `c1ccc2c(c1)CCN2CCCCCN1CCc2ccccc21`: the IC50 entry in assay [1] (sf9) and in assay [3] was “ND(Insoluble)” each time.
On to `c1ccc2c(c1)ccn2CCCCCn1ccc2ccccc21`, for which the IC50 worked out at 950 µM in assay [1] (read-out: IC50) and 52 µM in assay [2].
As for `c1ccc2c(c1)CCN2CCCCN1CCc2ccccc21`, the IC50 entry in assay [1] (sf9) and in assay [3] was “ND(Insoluble)” each time.
For the compound `Cc1ccc2c(ccn2CCc2c[nH]c3ccccc23)c1`, the IC50 in assay [1] (read-out: IC50) worked out at 500 µM; in assay [2], 130 µM.
The like results for `O=C(C(=O)N1CCc2cc(F)ccc21)c1c[nH]c2ccccc12` were, in that order, 790 µM and 136 µM.
The like results for `O=C(C(=O)N1CCc2cc(Cl)ccc21)c1c[nH]c2ccc(Cl)cc12` were, in that order, 915 µM and 43.5 µM.
In the same order, the values of `c1ccc2c(c1)ccn2CCCCCCn1ccc2ccccc21` are 1210 µM and 106 µM.
Regarding `O=C(C(=O)N1CCc2ccccc21)c1c[nH]c2ccc(Cl)cc12`, the half-inhibitory concentration (IC50) is 985 µM in assay [1] (read-out: IC50) and 96 µM in assay [2].
Consider `O=C(C(=O)N1CCc2ccccc21)c1c[nH]c2ccc(F)cc12`, for which the values for the IC50 in assay [1] (read-out: IC50) and in assay [2] were 1160 µM and 116 µM, respectively.
In the same order, the values of `Cc1ccc2c(ccn2CCc2c[nH]c3ccc(C)cc23)c1` are 960 µM and 44 µM.
As for `Clc1ccc2c(ccn2CCc2c[nH]c3ccccc23)c1`, the figures for the 50% inhibitory concentration (IC50) in assay [1] (read-out: IC50) and in assay [2] were 430 µM and 140 µM, respectively.
Turning to `c1ccc2c(c1)CCN2CCN1CCc2ccccc21`, the IC50 came out at 1230 µM in assay [1] (read-out: IC50) and 66 µM in assay [2].
For the compound `c1ccc2c(c1)ccn2CCCCn1ccc2ccccc21`, the half-inhibitory concentration (IC50) turned out to be 1030 µM in assay [1] (read-out: IC50) and 45 µM in assay [2].
The like results for `Clc1ccc2[nH]cc(CCn3ccc4ccccc43)c2c1` were, in that order, over 500 µM and over 500 µM.
In the same order, the values of `Cc1ccc2[nH]cc(CCn3ccc4ccccc43)c2c1` are 400 µM and 150 µM.
For the compound `Fc1ccc2[nH]cc(CCn3ccc4ccccc43)c2c1`, the half-maximal inhibitory concentration (IC50) was 200 µM in assay [1] (read-out: IC50) and 50 µM in assay [2].
The like results for `Fc1ccc2c(ccn2CCc2c[nH]c3ccccc23)c1` were, in that order, over 500 µM and 95 µM.
In the same order, the values of `O=C(C(=O)N1CCc2cc(F)ccc21)c1c[nH]c2ccc(F)cc12` are 816 µM and 48 µM.

In general, IC50 refers to the midpoint of a concentration-inhibition curve.
